Data on 6 molecules can be found in paper PMC2212267 (The Journal of Experimental Medicine, 1998).

Where no end group is shown, it is not given here. 5,6‑carboxyfluorescein = 5,6-carboxyfluorescein Where only a bound is given, the exact number is not on record here.

For test [1], the system named is MBP-responsive T cell lines. Put plainly: Proliferation responses of MBP-responsive T cell lines. In kind it is cell-based. The following applies: unpublished data (Rabinowitz, J.D.).
Test [2] deals with I-A^k (Mus musculus, UniProt P01910+P06343). Put plainly: FACS binding of biotinylated MBP peptides to live L cell transfectants. As to conditions: β9 mutant I-A^k H9V; among 4A, 4E, 4Y; Fig. 1 a. In outline:
(§1)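 Live L cell transfectants (wild-type or β9-mutant I-A, 5 × 10^5 cells) washed, then incubated 4 h at 37°C, 7% CO2 with 200 μM biotinylated MBP analogue in RPMI 1640/1% BSA. Washed twice, then streptavidin–Quantum red/PE for 20 min on ice. MHC level read with FITC anti-Aβk,u mAb 10-2.16; propidium iodide viability stain. Net binding is mean fluorescence minus nontransfected L cells plus peptide, divided by FITC signal, then normalized to 4A peptide on wild-type transfectant.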
On the technique in general: In flow cytometry, cells or beads pass a laser one at a time.

The target in test [3] is T1, I-A^u (Mus musculus, UniProt P06344+P14438).
T1 sequence (P14438 1-227): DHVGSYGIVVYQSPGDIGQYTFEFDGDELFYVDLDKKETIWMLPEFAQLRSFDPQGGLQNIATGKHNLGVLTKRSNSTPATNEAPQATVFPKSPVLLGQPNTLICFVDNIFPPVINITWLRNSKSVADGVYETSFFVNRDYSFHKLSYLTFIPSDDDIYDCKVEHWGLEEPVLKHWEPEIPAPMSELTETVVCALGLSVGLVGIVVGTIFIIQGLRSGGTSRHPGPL
T1 sequence (P06344 28-263): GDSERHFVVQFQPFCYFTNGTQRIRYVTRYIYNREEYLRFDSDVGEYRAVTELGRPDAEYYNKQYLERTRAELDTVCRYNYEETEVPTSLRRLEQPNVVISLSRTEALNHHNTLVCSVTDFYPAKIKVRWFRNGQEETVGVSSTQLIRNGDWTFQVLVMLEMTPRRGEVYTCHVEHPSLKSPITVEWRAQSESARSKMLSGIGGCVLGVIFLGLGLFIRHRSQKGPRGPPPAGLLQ
The description is as above. The following applies: wild-type I-A^u; among 4A, 4E, 4Y; Fig. 1 a. In outline: as §1

In test [4] the target is T1, I-A^u. As to the kind of experiment: Peptide dissociation kinetics from purified MHC protein. Format: binding. The following applies: fluorescein-labeled peptide, pH 5.3, 37°C, HPSEC; Fig. 4 b. On the technique in general: Size exclusion chromatography separates by hydrodynamic size, large species first.
Test [5] concerns the target I-A^u class II MHC protein, purified (mouse). As to the kind of experiment: peptide dissociation kinetics followed by HPSEC with fluorescence detection.
For test [6], the target named is I-A^k class II MHC protein, wild type, on L cell transfectants (mouse). Put plainly: flow cytometry on cells.

Chain of I-A^k (P01910 24-256): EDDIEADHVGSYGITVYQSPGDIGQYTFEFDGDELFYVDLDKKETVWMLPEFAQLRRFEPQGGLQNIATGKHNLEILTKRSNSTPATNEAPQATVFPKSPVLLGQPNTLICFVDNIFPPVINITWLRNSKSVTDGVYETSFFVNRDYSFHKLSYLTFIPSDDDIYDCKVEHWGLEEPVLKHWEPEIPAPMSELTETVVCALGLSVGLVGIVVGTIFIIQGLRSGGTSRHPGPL
Chain of I-A^k (P06343 28-263): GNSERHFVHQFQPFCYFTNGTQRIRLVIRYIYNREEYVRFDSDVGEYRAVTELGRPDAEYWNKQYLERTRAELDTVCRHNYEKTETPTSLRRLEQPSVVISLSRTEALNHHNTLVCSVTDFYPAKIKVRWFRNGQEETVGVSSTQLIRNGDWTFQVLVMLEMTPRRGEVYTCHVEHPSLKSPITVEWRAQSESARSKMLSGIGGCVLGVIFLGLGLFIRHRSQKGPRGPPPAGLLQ

Turning to ISQAVAASQYRPSQRSKY [ova-MBP K4Y], the “proliferation responses of a series of MBP-responsive T cell lines” value in test [1] was “abrogated proliferation responses”. “4Y: MBP peptide with residue 4 lysine replaced with tyrosine (Ac-ASQYRPSQRHGSK-biotin)”: the “peptide preference of I-A^k H9V in FACS binding” value in test [2] is listed as “prefers”. For the same molecule, the “peptide preference of I-A^u in FACS binding” value in test [3] was “prefers”.

With ISQAVAASQKRPSQRSKY [ova-MBP], the “slower dissociation from I-A^u than wild-type MBP Ac1-12” value in test [4] is on record as approximately 80 fold. Further, the “proliferation responses of a series of MBP-responsive T cell lines” value in test [1] was “abrogated proliferation responses”. On to {5,6‑carboxyfluorescein}-ISQAVAASQKRPSQRSKY [ova-MBP (NH2-terminally extended MBP peptide), fluorescein-labelled], for which the fold slower dissociation than wild-type MBP Ac1-12 in test [5] was found to be 80 fold. In test [6], Ac-ASQERPSQRHGSK-biotin [biotinylated MBP Ac1-13 K4E (rat MBP sequence)] showed a fold improvement of binding over MBP Ac1-11 4A of 2 fold and a fold improvement of binding over wild-type MBP of more than 20 fold. For {5,6‑carboxyfluorescein}-ISQAVAASQYRPSQRSKY [ova-MBP K4Y, fluorescein-labelled], in test [5], the dissociation half-time (t 1/2) is more than 200 h and the fold increase in stability of binding over wild-type MBP is more than 1000 fold.
